Results reported in ChEMBL document CHEMBL1134769, “Potent and selective nonpeptide inhibitors of caspases 3 and 7” (J Med Chem, 2001).
pIC50, pKi: −log10 of the molar value. Values joined by “and” are separate entries in the source; they are usually repeats but may differ in a detail not shown here. Equal entries are not always repeated. Active and inactive are the calls of the source. The calls are words filed in the database; no cut-off is given here.

Columns and labels:
[1] = test system: C20/A4; assay: In vitro inhibition of Chondrocyte cell line C20/A4 apoptosis at 10 uM of compound; Not active; type: functional, cell-based; conditions: Homo sapiens
Summary of the method: (§1)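 Immortalized human chondrocyte line C20/A4 seeded at 20 000 cells/well overnight, then exposed 24 h to 4 μg/mL camptothecin with or without compound. Floating and adherent cells combined and lysed 30 min at 4 °C, then clarified at 14000g. Mono- and oligonucleosome DNA fragments measured by cell death ELISA; result expressed as % inhibition of apoptosis.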

[2] = test system: C20/A4; assay: In vitro inhibition of Chondrocyte cell line C20/A4 apoptosis at 25 uM of compound; Not active; type: functional, cell-based; conditions: Homo sapiens; summary of the method: as §1
[3] = target: T1, Caspase-3 (Homo sapiens, UniProt P42574); assay: Inhibition of recombinant human caspase-3
T1 sequence (P42574 whole entry): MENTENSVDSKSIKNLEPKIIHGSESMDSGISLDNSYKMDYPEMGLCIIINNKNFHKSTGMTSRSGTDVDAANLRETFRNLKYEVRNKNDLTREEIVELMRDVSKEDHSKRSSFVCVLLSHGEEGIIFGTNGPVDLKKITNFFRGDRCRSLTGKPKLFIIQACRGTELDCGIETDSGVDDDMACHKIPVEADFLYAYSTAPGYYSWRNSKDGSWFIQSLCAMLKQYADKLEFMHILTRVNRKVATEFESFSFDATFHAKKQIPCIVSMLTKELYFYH

[4] = test system: Jurkat (Homo sapiens); assay: In vitro inhibition of Jurkat cell apoptosis at 10 uM of compound
[5] = test system: Jurkat (Homo sapiens); assay: In vitro inhibition of Jurkat cell apoptosis at 50 uM of compound
[6] = target: T1, Caspase-3; assay: Inhibitory activity against caspase-3; conditions: read-out: Ki app
Summary of the method: (§2)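 Recombinant full-length human caspase 3 or 7, ~10 units/assay (1 unit = 1 pmol AMC/min). Substrate 10 μM Ac-DEVD-AMC. AMC fluorescence at 360/460 nm, 30 °C, with 5% final DMSO. Single-dose screen (typically 5–50 μM), then IC50 curves; repeated IC50s had CVs typically <30%.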

[7] = target: T2, Caspase-1 (Homo sapiens, UniProt P29466); assay: Inhibitory activity against caspase-1; conditions: read-out: Ki app
T2 sequence (P29466 whole entry): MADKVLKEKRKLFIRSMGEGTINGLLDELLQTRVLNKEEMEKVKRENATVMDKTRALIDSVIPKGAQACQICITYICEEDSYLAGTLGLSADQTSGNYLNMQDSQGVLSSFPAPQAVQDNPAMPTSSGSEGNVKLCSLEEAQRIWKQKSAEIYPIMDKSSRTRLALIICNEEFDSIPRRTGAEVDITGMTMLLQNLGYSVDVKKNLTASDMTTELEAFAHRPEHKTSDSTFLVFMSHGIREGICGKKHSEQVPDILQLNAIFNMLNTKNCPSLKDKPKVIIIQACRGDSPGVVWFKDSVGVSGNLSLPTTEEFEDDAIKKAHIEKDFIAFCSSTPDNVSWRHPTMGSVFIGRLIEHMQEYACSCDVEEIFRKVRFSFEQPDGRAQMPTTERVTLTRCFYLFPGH
Summary of the method: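 Recombinant full-length human caspase 1, ~10 units/assay, in 25 mM K+HEPES pH 7.5 with 10% sucrose, 0.1% CHAPS and 5 mM β-mercaptoethanol. Substrate 10 μM Ac-YVAD-AMC. AMC read at 360/460 nm, 30 °C, with 5% final DMSO. Single-dose screen (typically 5–50 μM), followed by IC50 curves for active compounds.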

[8] = target: T3, Caspase-4 (Homo sapiens, UniProt P49662); assay: Inhibitory activity against caspase-4; conditions: read-out: Ki app
T3 sequence (P49662 whole entry): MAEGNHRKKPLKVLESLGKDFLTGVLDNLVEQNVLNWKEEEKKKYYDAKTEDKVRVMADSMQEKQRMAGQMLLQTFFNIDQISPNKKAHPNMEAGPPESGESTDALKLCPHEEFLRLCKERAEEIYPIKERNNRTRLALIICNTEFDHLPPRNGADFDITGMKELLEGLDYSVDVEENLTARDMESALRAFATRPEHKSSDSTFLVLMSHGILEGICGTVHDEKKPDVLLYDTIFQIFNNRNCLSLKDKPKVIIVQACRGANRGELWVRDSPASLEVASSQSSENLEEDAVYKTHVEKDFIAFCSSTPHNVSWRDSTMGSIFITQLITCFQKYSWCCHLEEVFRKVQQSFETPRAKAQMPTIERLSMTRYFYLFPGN
Summary of the method: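 Recombinant full-length human caspase 4, ~10 units/assay, in potassium acetate pH 5.8 with 1 mM EDTA, 10% sucrose, 0.1% CHAPS and 5 mM β-mercaptoethanol. Substrate 100 μM Ac-LEED-AMC. Read at 360/460 nm, 30 °C, 5% final DMSO. Single-dose screen (typically 5–50 μM), then IC50 curves for actives.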

[9] = target: T4, Caspase-6 (Homo sapiens, UniProt P55212); assay: Inhibitory activity against Caspase-6; conditions: read-out: Ki app
T4 sequence (P55212 whole entry): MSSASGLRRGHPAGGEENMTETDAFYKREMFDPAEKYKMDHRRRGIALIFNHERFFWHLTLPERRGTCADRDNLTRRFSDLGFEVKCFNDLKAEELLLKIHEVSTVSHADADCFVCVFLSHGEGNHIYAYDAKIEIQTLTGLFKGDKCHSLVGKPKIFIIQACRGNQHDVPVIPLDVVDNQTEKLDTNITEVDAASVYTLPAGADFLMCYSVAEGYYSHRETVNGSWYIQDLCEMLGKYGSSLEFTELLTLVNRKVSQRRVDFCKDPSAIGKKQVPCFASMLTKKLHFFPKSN
Summary of the method: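 Recombinant full-length human caspase 6 (~10 units/assay) in 50 mM Tris-HCl pH 7.4 with 0.1% CHAPS, 1.5 mM MgCl2, 1 mM EDTA and 5 mM β-mercaptoethanol. Substrate 10 μM Ac-DEVD-AMC. AMC monitored at 360/460 nm, 30 °C, final DMSO 5%. Single-dose screen (typically 5–50 μM), then IC50 determination.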

[10] = target: T5, Caspase-7 (Homo sapiens, UniProt P55210); assay: Inhibitory activity against Caspase-7; conditions: read-out: Ki app; summary of the method: as §2
T5 sequence (P55210 whole entry): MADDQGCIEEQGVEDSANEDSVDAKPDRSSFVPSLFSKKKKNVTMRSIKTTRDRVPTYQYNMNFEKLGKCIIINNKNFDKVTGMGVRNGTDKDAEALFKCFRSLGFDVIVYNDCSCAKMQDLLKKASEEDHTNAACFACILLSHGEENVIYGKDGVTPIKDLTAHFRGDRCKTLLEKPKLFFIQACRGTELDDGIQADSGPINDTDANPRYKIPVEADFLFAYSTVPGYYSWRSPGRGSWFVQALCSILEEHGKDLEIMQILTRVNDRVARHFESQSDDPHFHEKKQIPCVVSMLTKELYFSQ

[11] = target: Caspase-8 (Homo sapiens, UniProt Q14790); assay: Inhibitory activity against Caspase-8; conditions: read-out: Ki app
Chain of Caspase-8 (Q14790 217-374 limits assumed): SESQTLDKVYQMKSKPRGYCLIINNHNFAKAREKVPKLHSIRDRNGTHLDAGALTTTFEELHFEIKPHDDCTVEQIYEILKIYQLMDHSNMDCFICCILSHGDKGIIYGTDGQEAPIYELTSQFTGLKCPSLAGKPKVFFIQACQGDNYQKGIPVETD
Chain of Caspase-8 (Q14790 385-479 limits assumed): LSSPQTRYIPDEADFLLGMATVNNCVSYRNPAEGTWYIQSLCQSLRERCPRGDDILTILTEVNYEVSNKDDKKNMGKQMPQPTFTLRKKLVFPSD
Summary of the method: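 Recombinant full-length human caspase 8, ~10 units/assay, in Na+MOPS pH 7.5 with 10% glycerol, 0.25 mM EDTA and 5 mM β-mercaptoethanol. Substrate 10 μM Ac-IETD-AMC. Fluorescence at 360/460 nm, 30 °C, 5% final DMSO. Compounds screened at a single dose (typically 5–50 μM), then full IC50 curves for actives.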

[12] = target: T6, Caspase-2 (Homo sapiens, UniProt P42575); assay: Inhibitory activity against caspase-2; conditions: read-out: Ki app
T6 sequence (P42575 whole entry): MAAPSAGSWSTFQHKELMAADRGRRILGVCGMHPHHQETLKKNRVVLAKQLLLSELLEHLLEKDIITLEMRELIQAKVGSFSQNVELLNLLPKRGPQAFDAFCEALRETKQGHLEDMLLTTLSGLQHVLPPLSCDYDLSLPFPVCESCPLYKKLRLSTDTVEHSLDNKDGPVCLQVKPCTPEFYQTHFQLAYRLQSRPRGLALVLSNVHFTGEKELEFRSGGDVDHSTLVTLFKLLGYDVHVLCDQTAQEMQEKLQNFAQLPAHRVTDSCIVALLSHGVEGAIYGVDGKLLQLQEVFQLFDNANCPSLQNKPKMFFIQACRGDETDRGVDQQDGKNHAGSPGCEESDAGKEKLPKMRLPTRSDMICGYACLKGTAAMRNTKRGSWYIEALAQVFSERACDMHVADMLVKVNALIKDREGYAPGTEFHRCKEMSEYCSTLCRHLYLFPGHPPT
Summary of the method: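 Recombinant full-length human caspase 2 (~10 units/assay) in 50 mM sodium acetate pH 6.2 with 10% glycerol, 0.25 mM EDTA and 5 mM β-mercaptoethanol. Substrate 25 μM Ac-VDVAD-AMC. Fluorescence at 360/460 nm, 30 °C, final DMSO 5%. Compounds screened at a single dose (typically 5–50 μM), then full IC50 curves where activity was seen.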

[13] = target: T7, Caspase-9 (Homo sapiens, UniProt P55211); assay: Inhibitory activity against Caspase-9; conditions: read-out: Ki app
T7 sequence (P55211 whole entry): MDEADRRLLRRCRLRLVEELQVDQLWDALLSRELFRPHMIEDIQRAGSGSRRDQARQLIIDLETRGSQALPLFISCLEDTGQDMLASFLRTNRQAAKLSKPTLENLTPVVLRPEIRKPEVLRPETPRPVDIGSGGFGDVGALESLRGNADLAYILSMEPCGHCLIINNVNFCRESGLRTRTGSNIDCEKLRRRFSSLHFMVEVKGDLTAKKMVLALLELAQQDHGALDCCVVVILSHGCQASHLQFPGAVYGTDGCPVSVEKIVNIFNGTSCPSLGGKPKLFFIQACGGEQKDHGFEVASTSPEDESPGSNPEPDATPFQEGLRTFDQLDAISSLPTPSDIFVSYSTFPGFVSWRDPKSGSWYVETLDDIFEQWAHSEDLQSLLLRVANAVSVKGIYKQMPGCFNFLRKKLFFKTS

[14] = test system: C20/A4; assay: In vitro inhibition of Chondrocyte cell line C20/A4 apoptosis at 25 uM of compound; type: functional, Homo sapiens; summary of the method: as §1
[15] = test system: C20/A4; assay: In vitro inhibition of Chondrocyte cell line C20/A4 apoptosis at 10 uM of compound; type: functional, Homo sapiens; summary of the method: as §1
[16] = target: T1, Caspase-3; assay: In vitro inhibition of Caspase-3 in presence of naive chondrocyte cell cytosol
Summary of the method: (§3)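 IC50 against recombinant full-length human caspase 3 (~10 units/assay; 1 unit = 1 pmol AMC/min), with cytosol from uninduced (nonapoptotic) chondrocytes making up 90% of assay volume. Assay buffer was 25 mM K+HEPES pH 7.5, 0.1% CHAPS, 50 mM KCl and 5 mM β-mercaptoethanol, with 10 μM Ac-DEVD-AMC. AMC was read at 30 °C (ex 360/em 460 nm) with 5% final DMSO.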

[17] = target: T1, Caspase-3; assay: In vitro inhibition of Caspase-3 in presence of uninduced chondrocyte cell cytosol; summary of the method: as §3
[18] = target: T1, Caspase-3; assay: In vitro inhibition of Caspase-3 in presence of camptothecin induced chondrocyte cell cytosol.
Summary of the method: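 IC50 measured in cytosol from camptothecin-treated (apoptotic) chondrocytes at 90% of assay volume. Two conditions: the endogenous caspase 3-like activity alone, or with added recombinant human caspase 3 (~10 units/assay). Buffer was 25 mM K+HEPES pH 7.5, 0.1% CHAPS, 50 mM KCl and 5 mM β-mercaptoethanol, with 10 μM Ac-DEVD-AMC. AMC fluorescence was read at 30 °C (ex 360/em 460 nm) with 5% final DMSO.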

Structure (SMILES) | pIC50 [3] | Inhibition [4] | Inhibition [5] | pKi [6] | pKi [7] | pKi [8] | pKi [9] | pKi [10] | pKi [11] | pKi [12] | pKi [13] | Inhibition [14] | Inhibition [15] | also measured
COC[C@H]1CCCN1S(=O)(=O)c1ccc2c(c1)C(=O)C(=O)N2 | 4.74 | 15% | 22% |  |  |  |  |  |  |  |  |  |  | NA [1]: inactive; NA [2]: inactive
O=C1Nc2ccc(S(=O)(=O)N3CCCC3)cc2C1=O | 5.55 |  |  | 5.85 | 5.05 | < 4.30 | < 4.30 | 5.52 | < 4.30 | < 4.30 | 4.92 |  |  | 
CN1C(=O)C(=O)c2cc(C(=O)O)ccc21 | < 4.30 |  |  |  |  |  |  |  |  |  |  |  |  | 
C=CCN1C(=O)C(=O)c2cc(S(=O)(=O)N3CCC[C@H]3COc3ccccc3)ccc21 |  | 60% | 89% |  |  |  |  |  |  |  |  | 95% | 71% | 
O=C1C(=O)N(Cc2ccncc2)c2ccc(S(=O)(=O)N3CCC[C@H]3COc3ccccc3)cc21 |  |  |  |  |  |  |  |  |  |  |  | 89% | 64% | 
CN1C(=O)C(=O)c2cc(S(=O)(=O)N3CCC[C@H]3COc3ccccc3)ccc21 | 4.52 and 4.33 | 41% | 92% |  |  |  |  |  |  |  |  | 85% | 48% | pIC50 [16]: 5.12; pIC50 [17]: 5.12; pIC50 [18]: 6.08
CN1C(=O)C(=O)c2cc([N+](=O)[O-])ccc21 | 6.00 |  |  | 6.30 | 4.92 | 5.40 | 5.77 | 6.54 | < 4.30 | < 4.30 | 5.14 |  |  | 
O=C1C(=O)N(Cc2ccccc2)c2ccc([N+](=O)[O-])cc21 | 6.60 |  |  | 6.89 | 4.74 | 5.30 | 6.00 | 6.77 | 4.51 | < 4.60 | 5.30 |  |  | 
O=C1Nc2ccc(S(=O)(=O)N3CCCC3C(=O)Nc3ccccc3)cc2C1=O (centres undefined) | 6.85 |  |  |  |  |  |  |  |  |  |  |  |  | 
CN1C(=O)C(=O)c2ccccc21 | < 4.30 |  |  |  |  |  |  |  |  |  |  |  |  | 
